Results taken from ChEMBL document CHEMBL4024803, “New Steroidal 4-Aminoquinolines Antagonize Botulinum Neurotoxin Serotype A in Mouse Embryonic Stem Cell Derived Motor Neurons in Postintoxication Model” (J Med Chem, 2018).

Experiments:
[1] = Drug uptake in mouse serum at 600 mg/kg, po measured at 45 mins by UPLC-MS/MS method; type: ADME, organism-based; conditions: read-out: Drug uptake
How it was run: (§1)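 Single oral dose (400 mg/kg, 7 mice; 600 mg/kg, 6 mice), dissolved in DMSO and suspended in 0.5% hydroxyethylcellulose–0.1% Tween 80. Blood taken by cardiac puncture under chloroform, one mouse per time point, 15–120 min. Serum proteins precipitated with 2 volumes acetonitrile; analysed by UPLC-MS/MS against blank human serum calibration. Half-life read from the concentration–time curve.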

Mus musculus [2] = assay: Tmax in mouse at 400 mg/kg, po by UPLC-MS/MS method; type: ADME, organism-based; conditions: in vivo
How it was run: (§2)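 Single oral dose in DMSO suspended in 0.5% hydroxyethylcellulose–0.1% Tween 80, given to 7 (400 mg/kg) or 6 (600 mg/kg) mice. Serum came from cardiac puncture under chloroform, one mouse per time point, 15–120 min. Acetonitrile-precipitated serum was analysed by UPLC-MS/MS against calibration in blank human serum.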

[3] = biological target: Botulinum neurotoxin type A (Clostridium botulinum) (UniProt P0DPI0); assay: Inhibition of Clostridium botulinum BoNT/A holotoxin-mediated SNAP-25 cleavage in mouse HBG3 cell-derived motor neurons assessed as full length of SNAP-25 at 20 uM treated at 30 mins post intoxication by Western blot method relative to control; design: scale not given: the % may be the effect or the level left
Mus musculus [4] = assay: Toxicity in mouse assessed as effect on behavior at 400 to 600 mg/kg, po administered as single dose measured 2 times a day for 30 days; type: organism-based; conditions: in vivo, 720 h
How it was run: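 Two groups of 5 healthy mice each received one oral dose, 400 or 600 mg/kg. Survival, appearance and behaviour were followed for 30 days. Non-toxic was defined as all 5 surviving with normal appearance and behaviour.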

[5] = Drug uptake in mouse serum at 600 mg/kg, po measured at 90 mins by UPLC-MS/MS method; type: ADME, organism-based; conditions: read-out: Drug uptake; how it was run: as §1
[6] = Drug uptake in mouse serum at 400 mg/kg, po measured at 60 mins by UPLC-MS/MS method; type: ADME, organism-based; conditions: read-out: Drug uptake; how it was run: as §1
Serum [7] = assay: Drug uptake in mouse serum at 400 mg/kg, po measured at 90 mins by UPLC-MS/MS method; type: ADME, organism-based; conditions: in vivo, 1.5 h, BLD = below limit of detection; how it was run: as §1
[8] = Drug uptake in mouse serum at 400 mg/kg, po measured at 22 mins by UPLC-MS/MS method; type: ADME, organism-based; conditions: read-out: Drug uptake; how it was run: as §1
Mus musculus [9] = assay: Drug metabolism in mouse assessed as (3alpha,5beta,7alpha,12alpha)-3-Amino-24-({4-[(7-chloroquinolin-4-yl)amino]butyl}amino)cholane-7,12-diol formation at 400 to 600 mg/kg, po by UPLC-MS/MS method; type: ADME, organism-based; conditions: in vivo
Mus musculus [10] = assay: Tmax in mouse at 600 mg/kg, po by UPLC-MS/MS method; type: ADME, organism-based; conditions: in vivo; how it was run: as §2
Serum [11] = assay: Drug uptake in mouse serum at 400 mg/kg, po measured at 120 mins by UPLC-MS/MS method; type: ADME, organism-based; conditions: in vivo, 2 h, BLD = below limit of detection; how it was run: as §1
[12] = Distribution co-efficient, log D of the compound at pH 1 by reversed-phase thin-layer chromatographic method; type: physicochemical; conditions: buffer
How it was run: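 Reversed-phase thin-layer chromatography at pH 1, mobile phase MeOH/HCl (70/30).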

[13] = Drug uptake in mouse serum at 600 mg/kg, po measured at 120 mins by UPLC-MS/MS method; type: ADME, organism-based; conditions: read-out: Drug uptake; how it was run: as §1
Mus musculus [14] = assay: Half life in mouse at 400 mg/kg, po by UPLC-MS/MS method; type: ADME, organism-based; conditions: in vivo; how it was run: as §1
[15] = Drug uptake in mouse serum at 400 mg/kg, po measured at 45 mins by UPLC-MS/MS method; type: ADME, organism-based; conditions: read-out: Drug uptake; how it was run: as §1
Mus musculus [16] = assay: Time at which drug concentration stays above 3 uM in mouse at 400 mg/kg, po by UPLC-MS/MS method; type: ADME, organism-based; conditions: in vivo; how it was run: as §2
Cytochrome P450 3A4 [17] = biological target: T1, Cytochrome P450 3A4 (Homo sapiens, UniProt P08684); assay: Inhibition of CYP3A4 (unknown origin) using BQ as substrate; type: ADME
T1 sequence (P08684 whole entry): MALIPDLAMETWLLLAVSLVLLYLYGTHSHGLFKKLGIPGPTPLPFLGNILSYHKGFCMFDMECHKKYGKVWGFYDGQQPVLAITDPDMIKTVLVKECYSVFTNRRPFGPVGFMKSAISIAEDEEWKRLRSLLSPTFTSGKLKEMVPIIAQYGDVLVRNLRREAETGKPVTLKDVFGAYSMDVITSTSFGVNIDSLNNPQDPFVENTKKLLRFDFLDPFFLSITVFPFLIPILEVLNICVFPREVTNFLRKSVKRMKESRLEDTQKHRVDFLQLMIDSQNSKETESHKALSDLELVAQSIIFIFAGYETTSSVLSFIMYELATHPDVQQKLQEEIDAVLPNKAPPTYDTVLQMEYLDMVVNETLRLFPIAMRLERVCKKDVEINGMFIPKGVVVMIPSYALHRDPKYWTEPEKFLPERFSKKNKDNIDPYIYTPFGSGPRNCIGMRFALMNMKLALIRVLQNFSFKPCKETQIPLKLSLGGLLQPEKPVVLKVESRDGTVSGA
How it was run: (§3)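 Active CYP450 enzyme incubated at 37°C for a set time with a fluorogenic probe substrate (BQ, DBF or BFC for CYP3A4; CEC for CYP2C19; AMMC for CYP2D6). IC50 derived from net fluorescent signal.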

[18] = Drug uptake in mouse serum at 600 mg/kg, po measured at 30 mins by UPLC-MS/MS method; type: ADME, organism-based; conditions: read-out: Drug uptake; how it was run: as §1
Cytochrome P450 3A4 [19] = biological target: T1, Cytochrome P450 3A4; assay: Inhibition of CYP3A4 (unknown origin) using DBF as substrate; type: ADME; how it was run: as §3
[20] = biological target: Botulinum neurotoxin type A (Clostridium botulinum, UniProt P0DPI0)
Liver = assay: Intrinsic clearance in mouse liver microsomes after 1 hr; type: ADME, microsome
How it was run: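 Substrate-depletion assay: compound incubated with human or mouse liver microsomes for 1 h at 37°C. Half-life and intrinsic clearance derived from compound loss.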

Mus musculus [21] = assay: AUC (0 to 120 mins) in mouse at 600 mg/kg, po by UPLC-MS/MS method; type: ADME, organism-based; design: dose 600 mg/kg, time < 2 hr, route oral; conditions: in vivo, 2 h
Mus musculus [22] = assay: Time at which drug concentration stays above 3 uM in mouse at 600 mg/kg, po by UPLC-MS/MS method; type: ADME, organism-based; conditions: in vivo; how it was run: as §2
Plasma = assay: Metabolic stability in human plasma assessed as compound remaining after 1 hr; type: ADME, cell-free
How it was run: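 Compound incubated in human plasma for 1 h at 37°C; percent remaining determined.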

Mus musculus [23] = assay: Cmax in mouse at 600 mg/kg, po by UPLC-MS/MS method; type: ADME, organism-based; design: dose 600 mg/kg, route oral; conditions: in vivo; how it was run: as §1
[24] = Drug uptake in mouse serum at 400 mg/kg, po measured at 30 mins by UPLC-MS/MS method; type: ADME, organism-based; conditions: read-out: Drug uptake; how it was run: as §1
[25] = Drug uptake in mouse serum at 600 mg/kg, po measured at 15 mins by UPLC-MS/MS method; type: ADME, organism-based; conditions: read-out: Drug uptake; how it was run: as §1

## CC(=O)O[C@H]1C[C@H]2[C@@H]([C@H](OC(C)=O)C[C@@H]3C[C@H](N)CC[C@@]32C)[C@@H]2CC[C@H]([C@H](C)CCCNCCCCNc3ccnc4cc(Cl)ccc34)[C@@]12C
[1]
  concentration at 0.75 h: 3.1 µM
Mus musculus [2]
  Tmax: 22 min
[3]
  Activity: 64%
Mus musculus [4]
  Activity: Non-Toxic
[5]
  concentration at 1.5 h: 4 µM
[6]
  concentration at 1 h: 2.8 µM
Serum [7]
  Drug uptake: Bld
[8]
  concentration at 22 min: 7.8 µM
Mus musculus [9]
  Drug metabolism: Metabolite_Notdetected
Mus musculus [10]
  Tmax: 15 min
Serum [11]
  Drug uptake: Bld
[12]
  chromatographic logD: 2.55
[13]
  concentration at 2 h: 2.4 µM
Mus musculus [14]
  t1/2: 43 min
[15]
  concentration at 0.75 h: 3.3 µM
Mus musculus [16]
  Time: > 45 min
Cytochrome P450 3A4 [17]
  IC50: 1100 nM
[18]
  concentration at 0.5 h: 5.9 µM
Cytochrome P450 3A4 [19]
  IC50: 1200 nM
[20]
  IC50: 8000 nM
Liver
  CLH: < 23 µL/min/mg
Mus musculus [21]
  AUC: 526 µM·min
Mus musculus [22]
  Time: > 45 min
Plasma
  Stability: > 85%
Mus musculus [23]
  Cmax: 11.9 µM
[24]
  concentration at 0.5 h: 4 µM
[25]
  concentration at 0.25 h: 11.9 µM
